Measured values from ChEMBL document CHEMBL4513216, “Probing the Open Global Health Chemical Diversity Library for Multistage-Active Starting Points for Next-Generation Antimalarials” (ACS Infect Dis, 2020).

Experiment: Toxicity liver stage against HepG2, at 10uM
Assay type: cell-based
Parameters: test concentration 10 uM, cell line HepG2-A16-CD81EGFP
Conditions: human, HepG2-A16-CD81EGFP cells; read-out: INHIBITION
Summary of the method: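 Uninfected HepG2-A16-CD81EGFP cells, 3 × 10^3 per well, 1536-well, plated on prespotted compound at 10 μM final, parasite-free screening media added to match infected plates; puromycin 10 μM positive, DMSO 0.5% negative; run in parallel with 48 h PbLuc assay at 37 °C, 5% CO2; viability by CellTiter-Glo luminescence, normalized to controls.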

SMILES	cytotoxicity at 10 µM [%]
Brc1cnc(NCCCOCC2CCOC2)nc1 (configuration not stated)	-2.15
CC(C)N1CC[C@H](c2nnc(Cc3c[nH]c4ccccc34)o2)C1	-9.04
CC(c1ccncc1)N(C)S(C)(=O)=O (configuration not stated)	1.18
CC(c1nc(C2CC2)no1)N(C)Cc1cccc(F)c1 (configuration not stated)	-5.43
CC(C)N1c2sc(-c3ccsc3)nc2CC1C(=O)NC1CCCC1 (configuration not stated)	9.1
Cc1cc(NCC2CCCCC2)n2ncnc2n1	-2.1
Cc1noc(C2CCCN2C(=O)C2CCC2)n1 (configuration not stated)	-12.4
COc1ccc(OC)c(-n2c(COC(C)C)n[nH]c2=O)c1	7.78
Cc1cc(C)n2c(CNCCNc3ccccc3)cnc2n1	-144
COc1cc(C(=O)N2CCCC(CNS(C)(=O)=O)C2)cc(OC)c1C (configuration not stated)	-7.69
CN(C)c1nc2c(c(N3CCC4(CCCNC4=O)C3)n1)CCCC2 (configuration not stated)	-5.81
CC(=O)N1CCC(c2nnc3ccc(C(=O)NC(C)C)cn23)C1 (configuration not stated)	6.37
Cc1ccccc1CN(CCN(C)C)Cc1ccc(O)c(C(=O)O)c1	0.935
Cc1cccc2c1nc1n2[C@@H](CNC(=O)c2cnccn2)COC1	6.54
Cc1cnc(CN2CCCC(c3cc(C(F)(F)F)[nH]n3)C2)cn1 (configuration not stated)	-0.168
O=C([C@@H]1CCO[C@@H]2CCN(CC3CCOCC3)C[C@H]21)N1CCCC1	-114
CC(=O)N1CCCC1c1cc(N2CCN(C3CCCC3)CC2)cc(C)n1 (configuration not stated)	1.18
COc1cc2c(cc1CNC(Cc1cccs1)c1nccs1)OCO2 (configuration not stated)	-1.88
CC(C)N(C)Cc1noc2c1CN(C(=O)c1ccsc1)CC2	4.89
CN(Cc1ccccc1)C1(C(=O)NCC(N)=O)Cc2ccccc2C1	2.45
Cc1nn(C)c(N(C)C)c1CNCc1ccccc1CN(C)C	-0.553
O=S(=O)(N1CCCCCC1)N1CCN(Cc2ccc(F)cc2Br)CC1	-132
CNC(=O)CN1CC[C@H]2CN(C(=O)c3ccccc3C)C[C@H]2C1	0.793

SMILES	cytotoxicity at 10 µM [%]
CN(Cc1cccnc1)[C@@H]1CN(C(=O)NC2CC2)[C@@H]2CCCO[C@H]12	2.75
CCOCCNC(=O)c1cccc(Cn2nc(C)cc2C)c1	-7.69
O=C(NCC1CC1)C1CN(C(=O)Cc2cccs2)CC12CCOCC2 (configuration not stated)	4.76
O=C(c1cccnc1N1CCOC(c2ccc(F)cc2)C1)N1CCCC1 (configuration not stated)	8.04
O=C(NS(=O)(=O)c1c(Cl)cccc1Cl)c1cccc2c1OCCO2	0.582
O=C(NCC(O)c1cccc(F)c1)c1cccnc1O (configuration not stated)	-1.68
Cc1cnc2n(c1=O)CC(C(=O)Nc1ccccc1Cl)CS2 (configuration not stated)	-10.7
Cc1noc(C)c1CN(C)Cc1csc(-c2ccc(C(C)C)cc2)n1	54.8
CS(=O)(=O)CCCNC1(c2ccc(Br)cc2)CCC1	-0.0862
CCn1ncc2c1CCCC2NCc1ccc(OC)c(C)c1 (configuration not stated)	-8
Cc1noc(-c2c[nH]nc2C2CCCN2C(=O)c2ccccc2)c1C (configuration not stated)	-8.77
Cc1nc(C)n(C2CCCN(C(=O)c3csc(CC(C)C)n3)C2)n1 (configuration not stated)	-17.3
O=C1COC2(CCN(Cc3cccnc3)CC2)CN1	2.78
COCCc1ncc(CN2C[C@@H](C(=O)O)[C@H](C(C)C)C2)cn1	-5.35
CC1CCCCN1Cc1nc(C2CC2)no1 (configuration not stated)	4.48
Cn1cc(CN2CC[C@H]3C[C@H](c4nc(C5CC5)cs4)O[C@@H]3C2)cn1	-6.78
Cc1cn(CC(=O)NCC(=O)NC2CC2)c2ccccc12	-0.966
COc1ccc2nc(C3CC3)cc(C(=O)NCCc3nnc[nH]3)c2c1	0.867
CCc1cccc2cc(CN)c(=O)[nH]c12	3.54
COc1ccc(Br)cc1CN(C)C(C)c1nc(C)no1 (configuration not stated)	-4.02
CCC(CNC(=O)NC1CCN(C)CC1)Oc1ccccc1Cl (configuration not stated)	5.47
Cc1nnc(SCC(=O)c2cc3c(cc2Cl)NC(=O)C3)o1	-5.28
CN(C)CCn1ccnc1C1CCCN(C(=O)CCc2cccnc2)C1 (configuration not stated)	-3.64

SMILES	cytotoxicity at 10 µM [%]
O=C(O)c1ccnc(-c2ccnc(NCCc3nc4c(s3)CCC4)n2)c1	-4.23
O=C(Cn1cc(NC(=O)c2ccc(F)cc2F)cn1)NC1CCCC1	-0.561
Cc1nn(C)c(Cl)c1C1CCCN1C(=O)c1cc[nH]n1 (configuration not stated)	-5.55
CC(=O)N1CCc2c(nc(N(C)C)nc2NCCc2cccs2)C1	-54
COc1ccnc(NC2CCN(CC(=O)Nc3ccccc3)CC2)n1	-11
O=C(C1CCOCC1)N1CCc2ncnc(-c3ccc(F)cc3)c2CC1	-6.28
Cc1ccc(-c2n[nH]cc2CN(Cc2nccn2C)C(C)C)cc1C	2.57
CCOc1ncccc1NC(=O)C1CCS(=O)(=O)C1 (configuration not stated)	-16.7
CCOC(=O)N1CCC(Oc2ccc(C(F)(F)F)cn2)CC1	7.5
CC(C)N1CCC(Cc2cncc(-c3ccccc3C(=O)O)n2)CC1	0.822
CN1CC(=O)N(c2ccsc2)CC12CCN(Cc1cnn(C)c1)C2 (configuration not stated)	0.0218
CC(C)CCn1ccc(NC2CCSC2)n1 (configuration not stated)	6.93
CC1CN(c2ccc(CNC(=O)NCCn3ccnc3)cn2)CCO1 (configuration not stated)	8.4
Cc1cc(C(=O)N2CCc3c(ncn3CCc3ccccc3)C2)on1	-3.58
N#Cc1ccc(CNCCS(=O)(=O)N2CCc3ccccc32)cc1	-4.11
CCOC1COC2(CCN(S(=O)(=O)c3cccc(F)c3)CC2)C1 (configuration not stated)	5.15
CCCS(=O)(=O)N1CCC2(CN(c3ccccc3)C(=O)CN2C)C1 (configuration not stated)	4.15
Cc1cc(C(=O)CN2CCN(c3cnccn3)CC2)c(C)n1C(C)C	7.36
COC(=O)CCC(=O)NC(C)Cc1ccccc1Br (configuration not stated)	-6.66
Cc1noc(C)c1CNC1CCN(c2ccccc2OC(F)F)C1 (configuration not stated)	9.5
c1ncc2c(n1)CN(Cc1nc(-c3ccoc3)no1)CC2	-10.2
C1CCC(NC2CCCN(Cc3noc(C4CC4)n3)C2)C1 (configuration not stated)	-5.05
O=C(CNCCn1cccn1)NCC1(c2ccccc2)CCOCC1	-8.27

SMILES	cytotoxicity at 10 µM [%]
CC1(c2ccc(Br)cc2)CC(=O)N(CC(N)=O)C1=O (configuration not stated)	2.05
Cc1cc2c(cc1C(=O)N1CC[C@H](CO)[C@@H](O)C1)OCCO2	-10.8
Cc1cc2c(=O)n3c(nc2s1)CCN(C(=O)c1ccnn1C(C)C)CC3	-6.46
CC(=O)N1CCCN(C(=O)NC(C)c2csc3ccccc23)CC1 (configuration not stated)	-4.6
Cc1cc(N2CCC(c3nnc(CN(C)C)n3C3CC3)CC2)ccn1	7.57
O=C(Nc1cccnc1)C1=NN(c2ccccc2)C(=O)CN1	-7.12
Cc1nn(C)c2c(NCc3ccccc3F)nc(C3CC3)nc12	15.5
CC(C)COc1cncc(N(C)C2CCN(c3ncccn3)CC2)n1	0.583
COc1ccc(C(=O)C2CCCN(Cc3ccccc3O)C2)c(OC)c1 (configuration not stated)	5.45
Cc1ccc(C(=O)N2CC(C(N)=O)O[C@H](C)C2)c(C)c1 (some centres not stated)	-0.29
CCC(C)NC(=O)c1cc(S(=O)(=O)N2CCCC2)c(C)s1 (configuration not stated)	-2.6
Cc1nn(C)c(C)c1OCC(=O)NCC(O)c1ccccc1F (configuration not stated)	0.621
CC(C)N(C)C(=O)c1ccc(CNc2cncc(Cl)n2)cc1	2.87
CCCN(CC)C(=O)c1ncn2c1CN(C)S(=O)(=O)c1ccccc1-2	-152
Cc1cc(CC(=O)NC2CCCN(c3ccccc3F)C2=O)n[nH]1 (configuration not stated)	1.46
CCOc1ccc(NC(C)=O)cc1S(=O)(=O)Nc1cc(C)on1	-4.13
CNc1cc(C(=O)NCCC2=CSC3=NCCCN23)ccn1	8.71
Cc1ccc2c(C)c(C(=O)NCc3csc(N)n3)oc2c1	-2.83
Cc1noc2nc(C3CCN(CC4CCCCC4)CC3)cc(C(F)F)c12	-0.335
CN1CCN(C(=O)N2CCCC2)Cc2cccnc21	-3.66
CCN(CC(=O)Nc1cc(Cl)ccc1C)C(=O)c1cnccn1	-0.12
O=C(C1CC1)N1CCC2(CC1)CNc1ccc(F)cc12	11
O=S1(=O)CCCN1Cc1coc(-c2cccs2)n1	17.5

SMILES	cytotoxicity at 10 µM [%]
O=C1CN(C(=O)c2cc3c(F)cc(Br)cc3[nH]2)CCN1	0.0723
CC(C)(CO)NC(=O)C1CCC(=O)N(Cc2ccc(Cl)cc2)C1 (configuration not stated)	-6.14
CC(C1CCN(Cc2ccc(N(C)C)nc2)CC1)N1CCOCC1 (configuration not stated)	6.06
CN(C)C(=O)NC1COC2(CCN(Cc3ccccc3)CC2)C1 (configuration not stated)	4.14
O=C(NCCn1ccnc1)N1CCCN(Cc2cccs2)CC1	-29.7
COc1cccc(-c2noc(C3CCN(CC(N)=O)C3)n2)c1 (configuration not stated)	-11.3
Cc1nn(C)c(N2CCOCC2)c1CNC1CCCCNC1=O (configuration not stated)	5.84
Cn1nc(C(=O)N2CCCCC2c2nc3cc(F)ccc3[nH]2)ccc1=O (configuration not stated)	-18.2
Cc1ccc(-c2cc(C(=O)NCCCc3csc(N)n3)[nH]n2)o1	79.5
c1[nH]c(CC2CCCC2)nc1CN1CCCC2(CCOC2)C1 (configuration not stated)	-9.12
CC(=O)N1CCN(CCNS(=O)(=O)c2c(F)cccc2F)CC1	-1.14
CC(Cn1cccn1)NCc1nc(-c2cccc(Cl)c2)no1 (configuration not stated)	-9.21
COC(=O)CC1CCN(C(=O)c2ccc(C)cc2)CC1	4.99
Cc1ccsc1CNc1ccccc1C(=O)N1CCNC(=O)C1	-1.68
CC(C)Cn1cc(NC(=O)N2CCOC(c3ccccc3)C2)cn1 (configuration not stated)	7.59
O=S(=O)(CCCN1CCCCC1Cn1cncn1)c1ccccc1 (configuration not stated)	-7.42
COC1C[C@@H]2CN(C(=O)Cc3ccc(C)s3)C[C@@H]2C1 (some centres not stated)	3.53
Cc1ccc(NCc2cn3c(n2)CN(Cc2ccc(C)o2)CC3)nn1	8.19
CCSc1cccc(NCc2cccnc2)c1	0.14
COc1ccccc1C(C)(C)NCc1ccc(C)o1	-0.121
